In ChEMBL document CHEMBL5724801, “EUbOPEN Chemogenomics Library - Multiplex” (2024):
Where “and” joins values, the source holds several entries; their conditions need not be identical. Equal values may be shown once.

System: Fibroblast
Experiment: Multiplex assay against human fibroblast
Assay type: toxicity, cell-based
Summary of the method: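 Per cents of healthy-nucleus cells form the tubulin, mitochondrial-mass and membrane-permeability phenotype values. Live cells were stained at seeding with Hoechst33342, BioTracker Green Microtubule Cytoskeleton Dye, MitoTracker Red and Annexin V Alexa Fluor 680. After compound addition they were imaged on a CQ1 microscope at 37°C and 5% CO2, and CellPathfinder machine-learning gating split them into Hoechst high-intensity objects or normal cells, normal cells into healthy, pyknosed or fragmented nuclei, and pyknosed cells into mitotic or apoptotic.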

[1] = 12 h, 1 µM, compound concentration 1 uM
[2] = 12 h, 10 µM, compound concentration 10 uM
[3] = 24 h, 1 µM, compound concentration 1 uM
[4] = 24 h, 10 µM, compound concentration 10 uM
[5] = 48 h, 1 µM, compound concentration 1 uM
[6] = 48 h, 10 µM, compound concentration 10 uM

Cc1[nH]nc2ccc(-c3cncc(OCC(N)Cc4c[nH]c5ccccc45)c3)cc12 (centres undefined)
Population Apoptotic (%) [1]: 18.11% and 24.66% | Population Fragmented Nuclei (%) [1]: 16.11% and 10.36% | Population Healthy Nuclei (%) [1]: 41.28% and 56.76% | Population Hoechst High Intensity Objects (%) [1]: 0% | Population Membrane Permeable-Phenotype (%) [1]: 3.25% and 3.97% | Population Mitochondria Different-Phenotype (%) [1]: 17.07% and 15.08% | Population Mitotic Cells (%) [1]: 81.89% and 75.34% | Population Normal (%) [1]: 100% | Population Pyknosed Nuclei (%) [1]: 42.62% and 32.88% | Population Tubulin-Different-Phenotype (%) [1]: 23.58% and 29.37% | Total Cell Count [1]: 298 and 222 | Population Apoptotic (%) [2]: 73.46% and 80.82% | Population Fragmented Nuclei (%) [2]: 20.65% and 12.77% | Population Healthy Nuclei (%) [2]: 11.29% and 2.66% | Population Hoechst High Intensity Objects (%) [2]: 0% and 0.27% | Population Membrane Permeable-Phenotype (%) [2]: 2.86% and 10% | Population Mitochondria Different-Phenotype (%) [2]: 5.71% and 10% | Population Mitotic Cells (%) [2]: 26.54% and 19.18% | Population Normal (%) [2]: 100% and 99.73% | Population Pyknosed Nuclei (%) [2]: 68.06% and 84.57% | Population Tubulin-Different-Phenotype (%) [2]: 22.86% and 10% | Total Cell Count [2]: 310 and 377 | Population Apoptotic (%) [3]: 27.83% and 30.77% | Population Fragmented Nuclei (%) [3]: 13.42% and 3.92% | Population Healthy Nuclei (%) [3]: 47.99% and 64.22% | Population Hoechst High Intensity Objects (%) [3]: 0% | Population Membrane Permeable-Phenotype (%) [3]: 0.7% and 2.29% | Population Mitochondria Different-Phenotype (%) [3]: 10.49% and 14.5% | Population Mitotic Cells (%) [3]: 72.17% and 69.23% | Population Normal (%) [3]: 100% | Population Pyknosed Nuclei (%) [3]: 38.59% and 31.86% | Population Tubulin-Different-Phenotype (%) [3]: 18.88% and 22.14% | Total Cell Count [3]: 298 and 204 | Population Apoptotic (%) [4]: 65.94% and 93.38% | Population Fragmented Nuclei (%) [4]: 25.98% and 13.12% | Population Healthy Nuclei (%) [4]: 19.69% and 18.55% | Population Hoechst High Intensity Objects (%) [4]: 0% | Population Membrane Permeable-Phenotype (%) [4]: 10% and 14.63% | Population Mitochondria Different-Phenotype (%) [4]: 6% and 7.32% | Population Normal (%) [4]: 100% | Population Pyknosed Nuclei (%) [4]: 54.33% and 68.33% | Population Tubulin-Different-Phenotype (%) [4]: 24% and 48.78% | Total Cell Count [4]: 254 and 221 | Population Apoptotic (%) [5]: 32.98% and 38.18% | Population Fragmented Nuclei (%) [5]: 11.28% and 7.22% | Population Healthy Nuclei (%) [5]: 53.38% and 64.43% | Population Hoechst High Intensity Objects (%) [5]: 0% | Population Membrane Permeable-Phenotype (%) [5]: 0% and 3.2% | Population Mitochondria Different-Phenotype (%) [5]: 17.61% and 10.4% | Population Mitotic Cells (%) [5]: 67.02% and 61.82% | Population Normal (%) [5]: 100% | Population Pyknosed Nuclei (%) [5]: 35.34% and 28.35% | Population Tubulin-Different-Phenotype (%) [5]: 13.38% and 9.6% | Total Cell Count [5]: 266 and 194 | Population Apoptotic (%) [6]: 40.43% and 95.45% | Population Fragmented Nuclei (%) [6]: 31.02% and 56.65% | Population Healthy Nuclei (%) [6]: 47.22% and 30.64% | Population Hoechst High Intensity Objects (%) [6]: 0% | Population Membrane Permeable-Phenotype (%) [6]: 5.88% and 11.32% | Population Mitochondria Different-Phenotype (%) [6]: 31.37% and 37.74% | Population Normal (%) [6]: 100% | Population Pyknosed Nuclei (%) [6]: 21.76% and 12.72% | Population Tubulin-Different-Phenotype (%) [6]: 35.29% and 66.04% | Total Cell Count [6]: 216 and 173

O=C(Nc1cc(-c2ccccc2)nn1-c1ccccc1F)c1ccc([N+](=O)[O-])cc1
Population Apoptotic (%) [1]: 28% and 32% | Population Fragmented Nuclei (%) [1]: 17% and 19% | Population Healthy Nuclei (%) [1]: 71% and 55% | Population Hoechst High Intensity Objects (%) [1]: 2% and 8% | Population Membrane Permeable-Phenotype (%) [1]: 1% and 4% | Population Mitochondria Different-Phenotype (%) [1]: 1% and 9% | Population Mitotic Cells (%) [1]: 71% and 67% | Population Normal (%) [1]: 97% and 91% | Population Pyknosed Nuclei (%) [1]: 10% and 25% | Population Tubulin-Different-Phenotype (%) [1]: 22% and 53% | Total Cell Count [1]: 138 and 160 | Population Apoptotic (%) [2]: 28% and 45% | Population Fragmented Nuclei (%) [2]: 10% and 25% | Population Healthy Nuclei (%) [2]: 66% and 47% | Population Hoechst High Intensity Objects (%) [2]: 2% and 6% | Population Membrane Permeable-Phenotype (%) [2]: 1% and 6% | Population Mitochondria Different-Phenotype (%) [2]: 4% and 3% | Population Mitotic Cells (%) [2]: 71% and 54% | Population Normal (%) [2]: 97% and 93% | Population Pyknosed Nuclei (%) [2]: 22% and 26% | Population Tubulin-Different-Phenotype (%) [2]: 48% and 77% | Total Cell Count [2]: 170 and 149 | Population Apoptotic (%) [3]: 53% and 50% | Population Fragmented Nuclei (%) [3]: 16% and 25% | Population Healthy Nuclei (%) [3]: 74% and 53% | Population Hoechst High Intensity Objects (%) [3]: 2% and 7% | Population Membrane Permeable-Phenotype (%) [3]: 0% and 6% | Population Mitochondria Different-Phenotype (%) [3]: 0% and 2% | Population Mitotic Cells (%) [3]: 46% and 50% | Population Normal (%) [3]: 97% and 92% | Population Pyknosed Nuclei (%) [3]: 9% and 20% | Population Tubulin-Different-Phenotype (%) [3]: 18% and 52% | Total Cell Count [3]: 135 and 156 | Population Apoptotic (%) [4]: 26% and 28% | Population Healthy Nuclei (%) [4]: 76% and 53% | Population Hoechst High Intensity Objects (%) [4]: 4% and 6% | Population Membrane Permeable-Phenotype (%) [4]: 1% and 9% | Population Mitochondria Different-Phenotype (%) [4]: 7% and 1% | Population Mitotic Cells (%) [4]: 73% and 72% | Population Normal (%) [4]: 95% and 93% | Population Pyknosed Nuclei (%) [4]: 16% and 18% | Population Tubulin-Different-Phenotype (%) [4]: 49% and 69% | Total Cell Count [4]: 163 and 147 | Population Apoptotic (%) [5]: 54% and 55% | Population Fragmented Nuclei (%) [5]: 23% and 30% | Population Healthy Nuclei (%) [5]: 67% and 53% | Population Hoechst High Intensity Objects (%) [5]: 7% | Population Membrane Permeable-Phenotype (%) [5]: 1% and 5% | Population Mitochondria Different-Phenotype (%) [5]: 0% and 4% | Population Mitotic Cells (%) [5]: 45% and 44% | Population Normal (%) [5]: 92% | Population Pyknosed Nuclei (%) [5]: 8% and 15% | Population Tubulin-Different-Phenotype (%) [5]: 18% and 54% | Total Cell Count [5]: 145 and 183 | Population Apoptotic (%) [6]: 66% and 52% | Population Fragmented Nuclei (%) [6]: 16% and 31% | Population Healthy Nuclei (%) [6]: 70% and 54% | Population Hoechst High Intensity Objects (%) [6]: 7% and 5% | Population Membrane Permeable-Phenotype (%) [6]: 3% and 6% | Population Mitochondria Different-Phenotype (%) [6]: 3% | Population Mitotic Cells (%) [6]: 33% and 47% | Population Normal (%) [6]: 92% and 94% | Population Pyknosed Nuclei (%) [6]: 12% and 14% | Population Tubulin-Different-Phenotype (%) [6]: 55% and 66% | Total Cell Count [6]: 160 and 153
